Rows were chosen to be rich in hits. Some 1.5% of all compounds tested hit in one or more screens of this group.
Platelet DG rel – platelet dense granule release activity | AID 1663 | 0.22% of 300,000 active | human platelet-rich plasma, SFLLRN dense granule ATP release, luminescence | inhibition, %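 (compounds screened at 7.5 µM in platelet-rich plasma)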;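 active means mean replicate score, as percent of positive control, at or above 50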
PPC-1+TRAIL kill – PPC-1 cancer cell killing with TRAIL present | AID 1443 | PPC-1 cells + TRAIL, ATPLite viability luminescence | cell killing (% activity), % at 4 µM or 5 µM | 0.41% of 220,000 active;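 active means cell killing above 50% in the first pass at 4 µM, then a duplicate retest at 5 µM averaging 50% or more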;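 further: plate controls were cells with TRAIL plus DMSO for no effect and medium-only wells lacking cells for full effect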
TAG inh – reduces triacylglycerol accumulation in H9c2 cells; inhibition, % at 12.5 µM; 0.66% of 230,000 active; Nile Red lipid (TAG) fluorescence; cells loaded with 200 µM oleic acid;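 active means pattern-corrected inhibition of lipid staining of at least 50% with the nuclear-stain viability signal not falling by more than 50%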;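 further: 0% = DMSO wells and 100% = triacsin C control wells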
Lipid droplet – modulators of hepatic lipid droplet formation | AID 1656 | AML12 mouse hepatocytes, oleate lipid droplets, BODIPY imaging | 0.4% of 240,000 active | inhibition, % at 6.5 µM;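 active means lipid droplet intensity inhibited by at least 50%, with more than 500 cells counted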
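Material – AML12 mouse liver cells · Also added – oleate loading, 100 µM · Compound dosing – 6.5 µM single-point dosing · Times – overnight treatment with compound plus oleate · Measured by – fluorescence imaging, 20x objective, two fields per well · Read-out – percent inhibition of filter-corrected integrated lipid droplet intensity per well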
STAT1 blocker – inhibitors of IFN-gamma induced STAT1 signaling | NIH 3T3 STAT1-luciferase reporter, luminescence | inhibition, % at 5.5 µM | 0.35% of 200,000 active | AID 920;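 active means inhibition above a set limit, the mean inhibition across all tested compounds plus 3 SD, cut at about 34% in these data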;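 further: 0% = IFN-gamma with DMSO and 100% = IFN-gamma with 300 µM nifuroxazide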
STAT3 blocker – reduces IL-6 driven STAT3 reporter signal; U3A cells, IL-6 STAT3-luciferase reporter, luminescence; host cell line lacks STAT1; inhibition, % at 5.5 µM; 0.89% of 190,000 active;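 active means inhibition above the mean inhibition across all screened compounds plus 3 SD, cut at about 44% in these data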;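 further: 0% = DMSO only wells and 100% = 100 µM nifuroxazide control wells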
PPC-1 tox – PPC-1 cell cytotoxicity. shares compounds with PPC-1+TRAIL kill. PPC-1 viability, ATPlite luminescence, overnight. cytotoxicity, % at 5 µM. 50% of 1,200 active. AID 1447;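 active means reconfirmed compounds whose average cytotoxicity reaches 50% or more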;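 further: 0% = DMSO-treated cells and 100% = wells holding medium but no cells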
Active calls of the source: *; x = not tested or not shown.

SMILES	Platelet DG rel	PPC-1+TRAIL kill	TAG inh	Lipid droplet	STAT1 blocker	STAT3 blocker	PPC-1 tox
O=C(Nc1ccc2c(c1)OCCO2)c1ccccn1	44.7	42.8	-6.1	6.0	47.0*	69.5*	53.0*
C=CC[C@H](CC(=O)N(CCO)Cc1ccccc1)C(=O)N[C@@H](C)COC(=O)[C@@H](CC=C)Cc1ccc(F)cc1	x	x	22.4	x	x	x	x
CCOc1cccc(C(=O)Nc2ccccc2OC(F)F)c1	-1.6	8.7	-6.0	3.3	-8.6	21.0	13.4
O=C(NCc1ccc(Cl)cc1)C(=O)Nc1nccs1	5.2	22.3	x	2.6	-0.5	9.5	x
CC(=O)Nc1cc(-c2cccc(C(=O)NCCN(C)C)c2)cn2c(-c3ccc(C(C)=O)cc3)cnc12	x	x	8.3	x	x	x	x
Cc1ccc(C(=O)Nc2nc3ccc(S(C)(=O)=O)cc3s2)s1	8.0	47.8	x	x	-50.0	13.0	x
CCNC(=O)C1CCCN(Cc2cc(-c3ccccc3)on2)CC1 (stereo unspecified)	x	x	0.1	x	x	x	x
CSc1ccccc1-c1nnc(-c2ccc(Cl)cc2Cl)o1	-3.9	24.2	2.9	x	-25.1	15.8	x
C=CCNC(=S)N/N=C(\C)c1ccccn1	-0.6	33.0	x	-177.1	-38.7	-5.8	41.2
CCCCN(C(=O)CSc1nnc(Nc2ccc(C)c(C)c2)s1)c1c(N)n(Cc2ccccc2)c(=O)[nH]c1=O	11.5	32.8	-10.9	1.3	1.0	-1.8	40.3
Cc1ccc(Cn2ncc3c(N4CCN(C)CC4)ncnc32)cc1	7.1	22.0	-2.8	-3.3	0.1	10.6	x
Clc1cccc(-c2nc(-c3ccccn3)no2)c1	21.6	70.1*	-12.0	x	53.9*	80.6*	66.3*
CCOC(=O)c1cnc2cc(-c3ccc(Cl)cc3)nn2c1N	-9.4	17.4	x	x	-30.5	15.8	x
COc1cccc(-c2noc(-c3ccc4c(c3)OCO4)n2)c1	38.9	59.5*	-9.6	3.0	40.8*	71.8*	62.2*
CCOc1cccc2sc(Cl)nc12	-1.3	5.4	-4.5	2.4	7.3	6.1	4.3
COCCOC(=O)CSc1ncccc1-c1nc2cc(C)c(C)cc2[nH]1	23.1	57.3*	-2.0	4.1	-10.6	7.5	59.1*
COC(=O)C[C@H](NC(=O)Cn1cc(C)c(=O)[nH]c1=O)C(=O)OC	x	x	0.9	x	x	x	x
NC(N)=NCCCS(=O)(=O)Nc1ccc(Nc2c3ccccc3nc3cc([N+](=O)[O-])ccc23)cc1	x	x	3.4	x	x	x	x
CN(C(=O)CSc1nnc(Nc2ccccc2)s1)c1c(N)n(Cc2ccccc2)c(=O)[nH]c1=O	4.1	9.4	5.2	-1.1	-0.9	-2.3	x
O=C(O)c1ccccc1NC(=O)C1CCCO1 (stereo unspecified)	-11.3	6.8	x	16.7	-4.4	0.5	6.4
Cc1ccc(-c2nc(-c3ccccn3)no2)cc1[N+](=O)[O-]	24.3	33.7	-5.2	0.1	x	x	x
O=S(=O)(Nc1cccc(F)c1)c1ccc(S(=O)(=O)N2CCOCC2)cc1	x	x	2.4	x	x	x	x
CC(C)C(=O)N1CCCC1(C)C(=O)N(C)Cc1cccc2ccccc12 (stereo unspecified)	x	x	7.9	x	x	x	x
NN=C1c2ccccc2-c2ccc(N)cc21	x	x	-10.6	x	x	x	x
COc1ccc2c(c1O)C(=O)c1ccccc1C2=O	-4.0	10.3	x	13.1	-4.8	x	x
SMILES	Platelet DG rel	PPC-1+TRAIL kill	TAG inh	Lipid droplet	STAT1 blocker	STAT3 blocker	PPC-1 tox
Cc1nnc2sc(-c3ccccn3)nn12	3.3	12.2	5.4	0.8	1.2	10.8	3.2
O=C(NCCc1ccccc1)c1ccc(-c2ccc(F)c(F)c2)c2ccoc12	x	x	-54.1	x	x	x	x
O=C(Nc1ccc2c(c1)OCO2)Nc1ccc2c(c1)OCO2	4.6	25.2	x	4.9	-47.2	6.5	12.9
Cc1ccc2nc(NC(=O)c3ccc(Cl)s3)sc2c1	-3.4	8.6	12.7	x	-58.1	20.3	10.1
COc1ccc(Cl)cc1NC(=O)CCc1ccccc1	0.3	10.5	-54.5	-14.5	-5.5	17.3	x
NC(COCc1ccccc1)c1csc(NC(=O)Nc2cccc(C(F)(F)F)c2)n1 (stereo unspecified)	x	x	24.7	x	x	x	x
Cc1ccc2nc(-c3ccc(NC(=O)COC(=O)c4cncc(Br)c4)cc3)sc2c1	0.9	50.2*	5.2	-7.1	-48.1	7.7	48.9
O=C(O)c1ccc(N/N=C/c2cc3cc4c(cc3nc2Cl)OCCO4)cc1	-29.1	88.5*	28.5	8.5	x	x	90.9*
Cc1ccc2oc(-c3cccc(N)c3)nc2c1	35.5	55.0*	0.7	7.0	8.2	27.4	55.6*
O=C(O)C1CCCCC1C(=O)NCCc1ccccc1 (stereo unspecified)	-5.7	7.7	x	-2.0	1.5	14.9	5.5
CCC(=O)Nc1ccc2oc(-c3ccccc3Br)nc2c1	-0.6	15.7	32.9	x	-65.4	16.2	x
CCCNC(=O)C1(C)CCCN(Cc2ccc3c(c2)OCO3)C1 (stereo unspecified)	x	x	2.6	x	x	x	x
Cc1ccc2nc(-c3ccccn3)oc2c1	23.7	64.8*	-4.2	x	-17.4	39.1	65.1*
O=C(C=P(c1ccccc1)(c1ccccc1)c1ccccc1)c1ccccc1-c1ccccc1C(=O)C=P(c1ccccc1)(c1ccccc1)c1ccccc1	x	x	0.8	x	x	x	x
CC(=NNC(=S)Nc1ccccc1)c1ccccn1	x	x	-22.5	x	x	x	x
O=C(Nc1ccc2nsnc2c1)c1ccc2c(c1)OCO2	x	49.8	x	1.0	-58.4	32.2	52.4*
Cn1nc(-c2ccccn2)nc2c(=O)n(C)c(=O)nc1-2	147.9*	30.5	118.0	-3.9	x	x	36.0
CN(C)c1cccc(C(=O)N/N=C/c2ccccc2F)c1	x	61.5*	-4.5	1.0	68.6*	88.8*	58.7*
Clc1ccc(/C=C/c2nc3ccccc3[nH]2)cc1	78.0*	86.7*	x	x	53.4*	93.5*	86.0*
Cc1ccccc1Oc1ccc2c(c1)[C@@H]1C[C@H](N(C)C(=O)c3ccco3)[C@H]([C@H](C)O)C(=O)N1CC2	x	x	9.0	x	x	x	x
Cc1cc(/C=C2\SC(=O)N(C)C2=O)c(C)n1-c1ccc(O)cc1	-0.1	x	5.3	-0.9	x	x	x
CCCCCC(=O)N1C[C@@H](O)[C@H](n2cc(COC(=O)c3ccccc3)nn2)C[C@@H]1c1ccc(OC)cc1	x	x	-3.4	x	x	x	x
O=C(Nc1ccc2c(c1)OCCO2)c1ccc2ccccc2n1	x	42.5	16.5	11.3	-42.5	-23.4	41.5
O=C(O)c1ccccc1-c1cn2cc(Cl)ccc2n1	1.3	26.8	x	1.8	-10.5	6.4	x
O=C1COC(c2ccccc2O)=NN1CCCl	x	x	6.2	x	x	x	x
Cc1sc2nc(C(C)(C)C)oc(=O)c2c1C	-1.7	-8.6	x	15.1	2.5	1.7	1.2
CCOC(=O)C1(C)/C(=N/Nc2ccccc2)C(=O)C(=O)N1c1ccccc1 (stereo unspecified)	15.1	-8.9	-1.8	-5.3	3.0	2.0	-0.6
Cc1cccc(C)c1C(O)c1ncc(-c2cccc3ccccc23)[nH]1 (stereo unspecified)	x	x	1.7	x	x	x	x

Compound activity from PubChem.
